Experimental data gathered from unrelated publications.
Each line is one published result; the experiments were not run side by side.
Target: cAMP-dependent protein kinase catalytic subunit PRKX (PRKX, Homo sapiens, UniProt P51817)
Residues used in one study (P51817 1-358): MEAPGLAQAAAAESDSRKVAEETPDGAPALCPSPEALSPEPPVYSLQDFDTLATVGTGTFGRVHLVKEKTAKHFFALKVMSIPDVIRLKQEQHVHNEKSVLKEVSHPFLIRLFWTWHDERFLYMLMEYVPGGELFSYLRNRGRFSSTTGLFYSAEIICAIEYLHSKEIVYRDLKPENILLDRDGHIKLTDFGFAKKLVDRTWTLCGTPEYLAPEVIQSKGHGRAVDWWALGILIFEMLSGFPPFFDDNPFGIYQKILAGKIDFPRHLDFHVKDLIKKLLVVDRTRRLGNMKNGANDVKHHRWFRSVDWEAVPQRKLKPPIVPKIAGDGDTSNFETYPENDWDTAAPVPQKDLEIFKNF

`CO[C@H]1CC[C@H](CNc2ccc(S(=O)(=O)NC(=O)c3ccc(N4CCN(CC5=C(c6ccc(Cl)cc6)CC(C)(C)CC5)CC4)cc3Oc3cnc4[nH]ccc4c3)cc2[N+](=O)[O-])CC1` has a remaining binding of 100% (cell-free assay; competition with immobilised ligand; 1 µM).
`O=C(c1ccc(Nc2ncc(Cl)c(-c3ccc(Cl)s3)n2)cc1)N1CCC(N2CCCC2)CC1` gave a remaining binding of 95% (binding; competition with immobilised ligand; 1 µM).
For `COc1ccnn2ncc(-c3ccnc(N(C)C)n3)c12`, the remaining binding was 100% (binding; 1 µM).
`O=C(NCC1CCOCC1)c1n[nH]cc1NC(=O)c1c(F)cccc1F` has a remaining binding of 100% (binding; competition with immobilised ligand; 1 µM).
For `Cc1cnn2ncc(-c3ccnc(N(C)C)n3)c2c1`, the remaining binding was 85% (binding; 1 µM).
`c1cncc(-c2cccc(Nc3nccc(NC4CCCCC4)n3)c2)c1` has a remaining binding of 80% (binding; competition with immobilised ligand; 10 µM).
`O=C(N[C@H]1CCCCC/C=C\C2C[C@@]2(C(=O)O)NC(=O)[C@@H]2C[C@@H](Oc3ccncc3)CN2C1=O)OC1CCCC1` (some centres unmarked) has a remaining binding of 80% (cell-free assay; competition with immobilised ligand; 1 µM).
`O=C(c1ccc(Nc2nccc(-c3cc4ccccc4s3)n2)cc1)N1CCC(N2CCCC2)CC1` has a remaining binding of 83% (binding; competition with immobilised ligand; 1 µM).
`CCCOc1ccc([C@H]2[C@H](C(=O)O)[C@@H](c3ccc4c(c3)OCO4)CN2CC(=O)Nc2c(CC)cccc2CC)cc1` gave a remaining binding of 91% (cell-free assay; competition with immobilised ligand; 1 µM).
The remaining binding of `CN(c1nccc(-c2cnn3ncccc23)n1)C1CC1` is reported as 98% (binding; 1 µM).
The remaining binding of `C[C@@H]1CN(c2cc(-c3nn(C)c4ccc(OC5(C)CC5)cc34)ncn2)C[C@H](C)O1` is reported as 92% (cell-free assay; competition with immobilised ligand; 1 µM).
With `N[C@@H]1CCN(c2nccc(-c3cnn4ncccc34)n2)C1` the remaining binding was 100% (binding; 1 µM).
`Cc1c(NC(=O)c2cc(C(N)=O)nc3cc(F)ccc23)c(C(F)(F)F)nn1Cc1ccc(C(C)(C)C)cc1` gave a remaining binding of 94% (cell-free assay; competition with immobilised ligand; 1 µM).
With `COc1cnc(Nc2cccc(S(N)(=O)=O)c2)nc1N1CCN(c2ccccc2)C(=O)C1` the remaining binding was 91% (binding; competition with immobilised ligand; 1 µM).
`Nc1cnc(N2CCc3cc(S(=O)(=O)Nc4c(F)cc(Cl)cc4F)cc(N4CCCC4=O)c32)nc1` gave a remaining binding of 99% (cell-free assay; competition with immobilised ligand; 1 µM).
For `O=C(c1ccc(Nc2ncc(Cl)c(-c3cc4ccccc4s3)n2)cc1)N1CCC(N2CCCC2)CC1`, the remaining binding was 67% (binding; competition with immobilised ligand; 1 µM).
`C[C@@H]1CCN(c2nccc(-c3cnn4ncccc34)n2)C1` has a remaining binding of 100% (binding; 1 µM).
`Nc1ncc2c(n1)-c1c([nH]c3ccc(C#CC4CC4)cc13)CCCC2` has a remaining binding of 79% (binding; competition with immobilised ligand; 1 µM).
With `CN(C)c1nccc(-c2cnn3ncccc23)n1` the remaining binding was 100% (binding; 1 µM).
`COc1ncc2cc3ccccc3nc2c1C#N` has a remaining binding of 82% (cell-free assay; competition with immobilised ligand; 5 µM).
